ChEMBL document CHEMBL1649079, “Pipecolic acid derivatives as small-molecule inhibitors of the Legionella MIP protein” (J Med Chem, 2011)
The source made the active and inactive calls. No cut-off for these calls is given here.

Columns and labels:
[1] = target: T1, Peptidyl-prolyl cis-trans isomerase FKBP1A (Homo sapiens, UniProt P62942); assay: Inhibition of PPIase activity of human FKBP12 expressed in Escherichia coli by spectrophotometry
How it was run: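 Chymotrypsin-coupled PPIase assay using 20 nM FKBP12 and 40 μM succinyl-Ala-Phe-Pro-Phe-4-nitroanilide. Enzyme and substrate preincubated with or without various inhibitor concentrations for 4 min at 10 °C in 35 mM HEPES/NaOH, pH 7.8.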

[2] = target: Outer membrane protein MIP (Legionella pneumophila, UniProt Q70YI1)
[3] = target: T1, Peptidyl-prolyl cis-trans isomerase FKBP1A; assay: Inhibition of FKBP12
Legionella pneumophila [4] = assay: Antibacterial activity against wild type Legionella pneumophila Philadelphia-1 JR32 infected in human U937 cells at 50 uM after 24 to 48 hrs; format: functional, organism-based; settings: U-937
How it was run: (§1)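 U937 macrophage-like cells infected at MOI 10, with or without 50 μM compound kept present throughout incubation. Extracellular bacteria killed with gentamicin 2 h post-infection. Infection samples plated on BCYE agar for CFU counts immediately and after 24 and 48 h.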

Legionella pneumophila [5] = assay: Antibacterial activity against MIP protein-deficient Legionella pneumophila JR32-2 infected in human U937 cells at 50 uM after 24 to 48 hrs; format: functional, organism-based; how it was run: as §1
Escherichia coli = assay: Antibacterial activity against Escherichia coli HB101 infected in human U937 cells at 50 uM after 24 to 48 hrs; format: functional, cell-based; settings: U-937; how it was run: as §1

Sequence of Outer membrane protein MIP (Q70YI1 21-233 limits assumed): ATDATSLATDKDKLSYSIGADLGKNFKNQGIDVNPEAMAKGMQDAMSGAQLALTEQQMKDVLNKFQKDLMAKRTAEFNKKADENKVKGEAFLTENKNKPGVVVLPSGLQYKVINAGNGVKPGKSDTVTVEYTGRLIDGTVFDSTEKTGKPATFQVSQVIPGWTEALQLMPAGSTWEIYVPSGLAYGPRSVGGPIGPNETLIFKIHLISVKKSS
T1 sequence (P62942 whole entry): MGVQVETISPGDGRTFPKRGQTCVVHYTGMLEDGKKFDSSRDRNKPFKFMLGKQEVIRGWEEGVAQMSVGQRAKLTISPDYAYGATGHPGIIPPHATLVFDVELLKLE

Structure (SMILES)	IC50 [1] [µM]	IC50 [2] [µM]	also measured
COc1cc(CCCOC(=O)C2CCCCN2S(=O)(=O)c2cccc(N)c2)cc(OC)c1OC (stereo not drawn)	0.26	> 100	–
CCOC(=O)C1CCCCN1S(=O)(=O)Cc1ccccc1 (stereo not drawn)	2.6	87	–
Nc1cccc(S(=O)(=O)N2CCCCC2C(=O)OCCCc2cccnc2)c1 (stereo not drawn)	0.32	> 100	–
CCOC(=O)C1CCCCN1S(=O)(=O)c1cccc([N+](=O)[O-])c1 (stereo not drawn)	2.8	> 100	–
COc1cc(CCCOC(=O)[C@@H]2CCCCN2S(=O)(=O)Cc2ccccc2)cc(OC)c1OC	0.2	–	Ki [3]: 0.23 µM; Activity (Legionella pneumophila [4]): inactive
CCC(C)C(=O)C(=O)N1CCCCC1C(=O)OCCCc1cc(OC)c(OC)c(OC)c1 (stereo not drawn)	4.2	> 100	–
COc1cc(CCCOC(=O)C2CCCCN2S(=O)(=O)Cc2ccccc2)cc(OC)c1OC (racemic)	0.2	–	–
CCOC(=O)C1CCCCN1S(=O)(=O)c1ccccc1 (stereo not drawn)	3.1	> 100	–
O=C(OCCCc1cccnc1)C1CCCCN1S(=O)(=O)c1cccc([N+](=O)[O-])c1 (stereo not drawn)	0.15	32	–
CO[C@H]1C[C@@H]2CC[C@@H](C)[C@@](O)(O2)C(=O)C(=O)N2CCCC[C@H]2C(=O)O[C@H]([C@H](C)C[C@@H]2CC[C@@H](O)[C@H](OC)C2)CC(=O)[C@H](C)/C=C(\C)[C@@H](O)[C@@H](OC)C(=O)[C@H](C)C[C@H](C)/C=C/C=C/C=C/1C	–	–	Activity (Legionella pneumophila [5]): Active; Activity (Escherichia coli): Active; Activity (Legionella pneumophila [4]): Active
COc1cc(CCCOC(=O)C2CCCCN2S(=O)(=O)c2cccc([N+](=O)[O-])c2)cc(OC)c1OC (stereo not drawn)	0.07	> 100	–
COc1cc(CCCOC(=O)C2CCCCN2S(=O)(=O)c2ccccc2)cc(OC)c1OC (stereo not drawn)	0.12	–	–
CCOC(=O)C1CCCCN1C(=O)C(=O)C(C)CC (stereo not drawn)	> 30	> 100	–
CCC(C)C(=O)C(=O)N1CCCCC1C(=O)OC(CCc1ccccc1)c1ccccc1 (stereo not drawn)	> 30	> 100	–
